# Screening data from PubChem BioAssay.
# Compounds with a hit are over-represented: about 3.8% of the library has one in this group of screens.
# RAM inhibit: inhibitors of the yeast RAM network, primary screen, dse1pr::URA3 reporter, 5-FOA selection. AID 868, 2007. 190,000 tested, 1.8% active. S. cerevisiae dse1pr::URA3 reporter, 5-FOA growth OD615, 2 d; analog-sensitive cbk1-as2 kinase mutant strain. inhibition, % at 50 µM;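 active means inhibition above a set limit, 3 SD over mean compound inhibition, cut at about 8.4% in these data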;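 further: 0% = DMSO-only wells with no growth and 100% = 10 µM 1-NA-PP1 full growth; inhibition rescues growth on 5-FOA so higher OD means more RAM inhibition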
# Measles CPE: compounds protecting cells from measles virus cytopathic effect, primary screen, measles RdRp inhibitor project, single point, MLSMR library, absorbance | Measles virus-infected cells, CPE protection | protection (pct of control), % at 4 µM | 140,000 tested, 1.5% active | AID 841, 2007; in the data active means protection mostly above about 24%, no sharp cut-off; inactive means mostly below about 26%
# sdo1 growth: growth rescue of sdo1-depleted yeast, primary screen, S. cerevisiae, bone marrow failure model. S. cerevisiae sdo1-depleted JHY4D growth rescue, OD600 30 h; stronger effect = higher value; pdr5 snq2 efflux-pump mutant strain. 140,000 tested, 0.21% active. z-score at 10 µM;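 active means z-score above 3 at both the 24 hr and the 30 hr optical density reads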;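 further: z-score against mean and SD of all compound wells on the same plate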
# Yeast life ext: compounds extending yeast replicative lifespan, primary screen, S. cerevisiae, OD615; AID 775, 2007; 130,000 tested, 0.68% active; S. cerevisiae growth with nicotinamide; deaD strain in restrictive glucose medium; inhibition of the nicotinamide effect, % at 10 µM;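 active means inhibition above a set limit, placed 3 SD over the median of all compounds, cut at about 26% in these data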;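 further: 0% = nicotinamide-treated wells and 100% = cells grown without nicotinamide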
#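 System: DeaD-strain S. cerevisiae / Buffer or medium: CSMM-D, restrictive glucose (dextrose) synthetic minimal medium / Probe or stimulus: nicotinamide, 1.5 mM, co-present with compound / Compound: one concentration, 10 µM, DMSO 0.25% / Incubation: 48 h compound exposure at 30 °C, humidified / Technique: optical density (absorbance) at 615 nm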
# Yeast growth inh: growth inhibitors of yeast BB579 in restrictive medium, primary screen, yeast lifespan-shortening project, S. cerevisiae. 140,000 tested, 0.51% active. AID 804, 2007. inhibition, % at 10 µM. OD615, 48 h;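 active means inhibition above a set limit, 3 SD over the mean compound inhibition, cut at about 44% in these data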
#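 System: DeaD yeast strain BB579; buffer or medium: CSMM-D dextrose restrictive medium; technique: OD at 615 nm; schedule: 4 h cell preincubation, 48 h compound exposure, 30 °C humidified; doses: single 10 µM dose; controls: amphotericin B 10 µg/mL, positive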
# Starred values were filed as active, the others as inactive; · = not tested or not shown.
SMILES,RAM inhibit,Measles CPE,sdo1 growth,Yeast life ext,Yeast growth inh
O=S(=O)(Nc1cccc2c1CCCC2)c1ccc(Cl)cc1,9.2*,15.7,-1.76,21.0,-21.2
O=c1cc(/C=C/c2ccccc2)oc2ccccc12,0.6,0.7,-0.68,-7.2,11.5
Cc1ccc(Cl)c(OCC(=O)Nc2sc(C)c(C)c2C#N)c1,0.0,15.2,1.03,-1.5,-8.8
CC(=O)Oc1ccc2oc(C)c(C(=O)N3CCOCC3)c2c1,1.1,39.3*,0.69,3.6,-21.1
COc1ccc(-c2ccc(-c3noc(-c4ccccc4OC)n3)c(OC)n2)cc1,4.3,9.2,-0.31,-8.2,-73.4
Cc1cc(SCC(=O)c2cccs2)n2nc(C)c(-c3ccccc3)c2n1,1.2,59.6*,-1.36,-1.8,0.4
CC(=O)[C@H]1[C@H](c2cccc(Cl)c2)C(C#N)(C#N)[C@@H]2c3ccccc3C=CN21,1.1,9.4,-1.06,44.7*,-39.3
O=C(COc1ccc([N+](=O)[O-])cc1)N(Cc1ccccc1)Cc1ccccc1,11.0*,31.5*,-1.59,43.5,-24.5
O=C(Cc1coc2ccc3ccccc3c12)Nc1nnc(C2CC2)s1,2.9,56.5*,-0.71,-12.5,-7.2
CCN(CC)C(=O)COc1ccc2oc(C)c(C(=O)OC(C)C)c2c1,0.9,10.1,-0.16,-2.3,-23.3
CCN(CC)c1nc(-c2ccccc2)nc2c1sc(=S)n2CC,9.8*,·,·,·,·
O=S(=O)(c1ccccc1)N1CCC2(CC1)OCCO2,1.6,·,·,·,·
O=[N+]([O-])c1cc(S(=O)(=O)N2CCCCCC2)ccc1F,1.6,2.6,-0.84,66.3*,-7.4
C=CCC1c2cccc(C(=O)O)c2C(=O)N1c1cccc(C)c1 (centres undefined),-1.9,0.3,-0.33,-5.5,61.9*
CCOC(=O)c1nc[nH]c1C,1.1,9.7,0.3,-0.8,-7.7
Cc1ccc(OC(=O)c2oc3ccc(F)cc3c2C)c(C)c1,4.4,0.9,0,-13.3,-42.8
Cc1ccc(S(=O)(=O)NC(CC(C)C)C(=O)Nc2nccs2)cc1 (centres undefined),0.5,8.9,-0.45,-4.3,-46.8
CCSc1ccccc1C(=O)n1nnc2ccccc21,0.3,4.0,0.59,60.2*,-49.8
Cc1ccc(-c2cc(-c3ccccc3)c3c(N)c(S(C)(=O)=O)sc3n2)cc1,2.7,7.6,-1.2,-11.4,-31.0
COc1ccc(-n2ncc3c(=O)n(CC(=O)Nc4ccc(S(=O)(=O)N5CCOCC5)cc4)cnc32)cc1,4.0,59.8*,0.13,2.1,-36.3
Cc1c(C(=O)O)oc2c1C(=O)CC(C)(C)C2,1.6,·,·,·,·
O=C(Nc1ccc(Cl)cc1)c1csc(-c2ccccc2)n1,9.7*,-0.2,-0.98,-14.8,-55.5
CC1(C)c2ssc(=S)c2-c2ccccc2N1C(=O)CSC1=NCCS1,2.2,37.5*,-1.45,-18.8,-45.1
CCN1C(=O)/C(=C\c2ccco2)C(C(=O)OC)=C1C,0.1,8.5,1.76,-31.4,-24.6
Cc1noc(NS(=O)(=O)c2ccc(NC(=O)C34CC5CC(C3)CC(n3cnc(Cl)n3)(C5)C4)cc2)c1C,0.6,25.7,1.91,-2.4,10.8
SMILES,RAM inhibit,Measles CPE,sdo1 growth,Yeast life ext,Yeast growth inh
O=C(CN1C(=O)COc2ccccc21)NCCCN1CCc2ccccc2C1,2.5,27.4*,0.91,-14.4,-36.6
N#Cc1cc(-c2ccccc2)cnc1Sc1ccccc1,9.2*,18.6,-0.47,-15.9,-30.5
Nc1nc(-c2ccccc2)c(N=Nc2ccccc2Cl)s1,9.2*,4.0,-1.39,-2.1,-22.0
FC(F)(F)c1cc(C(F)(F)F)c2ccc(Oc3ccccc3)nc2n1,3.8,42.9*,-0.2,-17.7,-53.4
Cc1cc(Nc2ccc(Br)c(C)c2)n2nc(C)nc2n1,0.7,11.2,-1.39,-11.0,-5.1
CCOC(=O)C1CCN(C(=O)CCc2c(C)nc3cc(-c4ccccc4)nn3c2C)CC1,0.5,8.3,-0.57,-13.3,-6.3
O=C(Nc1ccncc1)c1ccc2c(c1)C(=O)N(C1CCCCC1)C2=O,0.1,3.7,-1.24,-24.6,-28.5
CCOc1ccc2nc3c(cc2c1)CN(CCOC)C(=NC)S3,-1.0,29.3*,0.33,·,-31.4
CCc1ccc(CNC(=O)Cn2nc(-c3ccc(C)cc3)ccc2=O)cc1,2.5,·,·,·,·
CC1CCCN(C(=S)Nc2ccc(Nc3ccccc3)cc2)C1 (centres undefined),9.3*,·,·,·,·
O=C(NCc1ccccc1)c1cccc(COc2cccc(Cl)c2)c1,9.2*,5.9,-1.04,-10.8,-34.3
COc1ccc(C2(C(=O)Nc3ccccc3)CCOCC2)cc1,0.6,10.0,0,-0.1,-4.4
CC(=O)Nc1ccc(NC(=O)c2ccc(NS(=O)(=O)c3cc(C(C)(C)C)cc(C)c3C)cc2)cc1,10.3*,2.1,0.37,2.7,-41.6
CC(C)C1=NN(C(=O)c2ccccc2)C(O)(C(C)(C)C)C1 (centres undefined),0.5,1.4,-0.08,-6.3,-6.1
C(=N\Nc1nc(Nc2ccccc2)nc(N2CCCCC2)n1)/c1ccco1,-1.7,·,·,·,·
CC(=O)Nc1ccc(NC(=O)CCc2nc3ccccc3c(=O)[nH]2)cc1,2.8,·,·,·,·
COc1cc(OC)c(C(=O)CCCN2CCCC2)c(OC)c1,0.1,23.5,-0.12,3.1,-11.8
O=C(Nc1cccnc1)c1ccc2snnc2c1,1.9,4.5,1.15,0.0,-46.8
Cc1cccc(NC(=O)CSc2nnc(-c3cnccn3)n2Cc2ccco2)c1,9.9*,23.1,-0.14,-16.4,-17.2
Cc1n(N)c2ccccc2[n+]1CC(=O)c1ccccc1,0.0,·,·,·,·
CC(=O)c1cccc(NS(=O)(=O)c2ccc(N/C=C/C(=O)c3ccc(F)cc3)cc2)c1,9.6*,26.2,-0.7,6.6,-25.1
FC(F)(F)c1cccc(CNc2ncccc2-c2nc3cc(Cl)ccc3o2)c1,8.5*,9.8,-1.34,-1.0,-31.3
COc1cc(C(=O)N/N=C/c2ccc(OC)c(CN3CCN(c4ccc(F)cc4)CC3)c2)ccc1O,-0.1,·,·,·,·
O=C(O)c1cccc2cccnc12,2.8,3.0,-0.09,-2.2,-34.4
Fc1ccccc1COc1ccc2ccccc2c1CNc1nn[nH]n1,4.4,·,·,·,·
SMILES,RAM inhibit,Measles CPE,sdo1 growth,Yeast life ext,Yeast growth inh
COC(=O)C(=O)/C=C(\O)c1ccc(C)cc1,-1.6,28.4,-0.03,72.6*,-19.5
CC(C)Cc1c(O)nc(SCCN2CCOCC2)[nH]c1=O,0.9,72.3*,0.54,-2.9,-2.6
Cc1nn(-c2ccccc2)c(NC(=O)c2cccs2)c(-c2ccccc2)c1=O,3.9,8.0,0.78,0.2,-31.1
COc1cccc(C(=O)/C=C/Nc2ccc(S(=O)(=O)Nc3onc(C)c3C)cc2)c1,8.9*,6.6,1.11,2.6,-49.7
COc1ccc(Cn2c(SCC#N)nc3ccc(N4CCOCC4)cc3c2=O)cc1,5.6,·,·,·,·
CCCCSc1ccc2nc(-c3ccc(C#N)cc3)cn2c1,0.7,43.3*,-1.1,-9.5,-17.4
